# This is a sample that favours compounds with a hit; in the whole collection about 1.8% have one here.
# Mot1-301 SUMO = blocks SUMOylation pathway, rescuing yeast Mot1-301 growth. S. cerevisiae Mot1-301 growth rescue, ATP luminescence, 38.5C; percent above DMSO median, 100 means doubled. growth rescue, % at 18.8 µM. actives 1% (n = 320,000). AID 2716;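 active = every valid replicate shows activation above 250% relative to neutral control wells; inactive = the rest, any valid replicate at or below 250%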;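 also: OY570 slx delta 5 strain wells were the positive control but not used for scaling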
# Efflux pump inh = inhibitors of Candida antifungal efflux pumps expressed in yeast; S. cerevisiae Candida pump triplex, Nile Red efflux; inhibition, % at 10 µM; actives 0.44% (n = 330,000); AID 485275;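 active = plate passing quality check with inhibition over a set limit, or well fluorescence over plate mean plus 4 SD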;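 also: Nile Red retained in pooled yeast measured as flow cytometry median fluorescence; 0% = buffer negative control and 100% = Enniatin B positive control; higher means more Nile Red kept so more efflux inhibition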
# C2C12 statin = protects C2C12 myotubes from simvastatin toxicity. ATP luminescence, 48 h; scaled: DMSO 0, geranylgeraniol control 100. rescue of ATP level, % at 7.49 µM. actives 0.78% (n = 330,000). AID 602340;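 active = mean ATP rescue above about 67%, or every replicate alone reaching that limit, limit read from the data, passing the limit was not always enough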;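 also: myotubes were challenged with 10 µM simvastatin during compound exposure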
# Cneo AK release = Cryptococcus neoformans lysis via adenylate kinase release | C. neoformans lysis, adenylate kinase release luminescence, 4 h; normalised: neutral wells 0, clomiphene wells 100 | lysis activity, % at 15 µM | actives 0.2% (n = 360,000);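 active = mean lysis activity across replicates of at least 80%, whatever share of replicates individually reach that level; inactive = mean lysis activity below 80%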
#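 Schedule: static 4 h at 37 °C with compound, 1 h detection; system: C. neoformans cells; benchmarks: Clomiphene as positive control; buffer or medium: fresh YPD medium; measure: luminescence rise reflecting yeast cell lysis; measured by: luminescent adenylate kinase detection reagent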
# Yeast Mot1 SUMO = SUMO pathway inhibitors in yeast Mot1-301 growth; shares compounds with Mot1-301 SUMO; S. cerevisiae Mot1-301 galactose growth, ATP luminescence, 24 h; -100 = growth of slx-deleted rescue strain; growth activity, percent, % at 42 µM; 2,300 tested, under 10 active;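 active = Signal drops as the depositor expects, and the fitted half-maximal dose is no more than ten times the top valid tested dose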;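 also: more negative values mean stronger growth rescue toward the control strain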
# Starred values were filed as active, the others as inactive; x = no result given; + = active, no number.
SMILES,Mot1-301 SUMO,Efflux pump inh,C2C12 statin,Cneo AK release,Yeast Mot1 SUMO
CCc1nnc(NC(=O)CSc2ccc(-c3ccc(-n4cccn4)cc3)nn2)s1,781.3*,0.2,x,x,0.1
Fc1cccc(Nc2ncnc3sccc23)c1,655.0*,0.1,-10.2,-7.3,-0.3
Cc1noc(C)c1NC(=O)N(C)C[C@@H]1OCCCC[C@@H](C)Oc2ccc(NC(=O)CCC(F)(F)F)cc2C(=O)N([C@@H](C)CO)C[C@H]1C,x,x,x,-1.1,x
Cc1ccc(-n2c(CSc3nc(C)cc(C)n3)n[nH]c2=S)cc1,5.9,0.6,x,x,x
Cc1cc(C)cc(C(=O)Oc2cc(C)[nH]c(=O)c2[N+](=O)[O-])c1,366.2*,-0.4,-2.4,2.0,-0.5
O=C(Cc1cccs1)Nc1nnc(-c2ccncc2)s1,+,0.7,x,3.0,-0.2
CCn1cc(C(=O)NCC(OC)OC)c(=O)c2cc(S(=O)(=O)N3CCOCC3)ccc21,-4.0,-0.2,16.6,-0.7,x
Cc1cccc(Cn2c(C(=O)OC(C)C)cc3c2ccn3C)c1,+,0.0,-0.3,3.5,0.8
Cc1cc(NC(=O)CCC(=O)N(Cc2ccco2)C(C(=O)NC2CCCC2)c2ccccc2F)no1 (centres undefined),0.3,-0.3,-6.7,1.9,x
CCNc1ccc(S(=O)(=O)N(C)C)cc1NCC(=O)Nc1ccccc1Br,986.6*,0.1,3.6,-2.7,0.0
CCc1ccc(S(=O)(=O)NCc2cccnc2)cc1,571.4*,0.4,11.3,1.6,-0.6
COc1ccccc1N1CCN(C(=O)c2sc3ncnc(N4CCN(c5ccccn5)CC4)c3c2C)CC1,442.4*,0.1,-124.6,-0.7,0.0
Cc1cc(C)cc(N(CC(=O)Nc2cccc(C)n2)S(=O)(=O)c2c(C)noc2C)c1,528.0*,0.4,-31.0,-0.8,-0.7
COc1cccc(N2C(C(C)=O)=NN(c3ccccc3)C2c2ccc(N3CCOCC3)cc2)c1 (centres undefined),-3.0,-0.2,-5.6,-5.1,x
O=C1CCc2cc(S(=O)(=O)N3CCC(C(=O)NC4CCCC4)CC3)ccc2N1,518.1*,-0.4,-2.9,-0.5,-0.3
O=C1CN=C(Nc2ccccc2Cl)N1Cc1ccc2c(c1)OCO2,277.8,0.1,x,-1.2,x
COc1ccc(OC)c(NC(=O)CN(C)S(=O)(=O)c2ccc(Cl)cc2)c1,414.6*,-0.1,16.3,-1.0,-0.2
Nc1nc(SCc2nc3scc(-c4cccs4)c3c(=O)[nH]2)n[nH]1,+,-0.1,6.5,1.5,0.3
O=C(c1ccco1)N1CCN(CC(=O)N2c3ccccc3CCc3ccccc32)CC1,367.9*,0.1,8.4,-1.6,0.5
CC(C)(C)c1ccc(C(=O)NNc2ccc(F)cc2F)cc1,178.0,0.0,3.8,0.2,x
COC(=O)c1sc2nc(-c3ccccc3)nc(N3CCN(C)CC3)c2c1C,x,x,x,9.2,x
COc1ccc(C(=O)N2CCN(C(=O)c3ccco3)CC2)cc1OC,292.1,0.0,5.5,-2.0,x
O=C(CN1CCCCCC1)Nc1ccc(S(=O)(=O)N2CCOCC2)cc1,7.1,0.1,x,x,x
COc1ccc(-c2nc3c(c(SCC(=O)N4CCOCC4)n2)Cc2c(CO)cnc(C)c2O3)cc1,380.1*,0.2,-14.1,1.1,0.5
Cc1cc(C)c(NC(=O)C2CC3CCC2C3)c(C)c1 (centres undefined),10.6,0.0,2.4,-3.3,x
SMILES,Mot1-301 SUMO,Efflux pump inh,C2C12 statin,Cneo AK release,Yeast Mot1 SUMO
Cc1ccc(NC(=O)CN(C)C(=O)c2ccccn2)cc1,x,x,5.5,0.4,x
COc1ccc(-c2oc3ccc(-c4cc(OC)c(OC)c(OC)c4)cc3c2C(=O)c2ccc(OC)nc2)cc1,812.8*,0.1,8.0,-0.5,0.0
CCC(=O)Nc1ccc(N2CCN(Cc3ccccc3)CC2)cc1,23.9,0.1,-6.8,0.9,x
COc1ccc(C(=O)N/N=c2\oc3ccccc3cc2C(=O)NCc2ccccc2)cc1,-8.0,-0.1,-7.6,8.5,x
Cc1nc2ccccn2c1C(=O)N/N=C/c1ccccc1,-10.4,0.1,2.7,-2.0,x
CCc1ccc(NC(=O)CSc2nnc(-c3ccccn3)n2C)cc1,0.1,0.0,12.7,x,x
CCn1c(SCc2nc3ccccc3s2)nnc1-c1ccccc1,371.3*,0.1,29.1,-2.5,-0.7
Cc1noc(C)c1NC(=O)Nc1ccc2c(c1)C(=O)N([C@@H](C)CO)C[C@H](C)[C@@H](CN(C)Cc1ccc(C(=O)O)cc1)O2,x,x,15.7,-1.0,x
COc1ccccc1CNC(=O)C1CCC(=O)N1C(C)C (centres undefined),595.1*,0.1,0.7,0.1,-0.4
O=C(N/N=C/c1ccc(Cl)s1)c1ccccc1[N+](=O)[O-],805.0*,-0.1,0.8,0.6,0.7

# Screening data (PubChem)
